Experimental data of several laboratories.
Lines come from different studies, so protocols differ.
Target: Serine/threonine-protein kinase PAK 4 (PAK4, Homo sapiens, UniProt O96013)

Cc1c(NC(=O)c2cc(C(N)=O)nc3cc(F)ccc23)c(C(F)(F)F)nn1Cc1ccc(C(C)(C)C)cc1  remaining binding (cell-free assay; competition with immobilised ligand; 1 µM): 100%
Cc1ccc(NC(=O)c2ccc(C)c(C(F)(F)F)c2)cc1C#Cc1nn(C2CCC(O)CC2)c2ncnc(N)c12 (stereo not shown)  remaining signal (cell-free assay; 10 µM): 88%
Oc1cccc(-c2nc(N3CCOCC3)c3oc4ncccc4c3n2)c1  remaining activity (enzyme activity; inhibitor; 10 µM): 70%
FC(F)(F)Oc1cccc(-c2cnc3ccc(-c4ccncc4)nn23)c1  activity vs control (enzyme activity; inhibitor; radiometric; 1 µM): 81%
O=C(CSc1nc2nccnc2c(=O)n1CCc1ccccc1)Nc1nccs1  inhibition (enzyme activity; inhibitor; 10 µM): 2%
CCN(CC)c1ccc(C2=NNC(=O)CC2C)cc1[N+](=O)[O-] (stereo not shown)  remaining activity (enzyme activity; inhibitor; 10 µM): 98%
Cc1ccc(Nc2nccc(N(C)c3ccc4c(C)n(C)nc4c3)n2)cc1S(N)(=O)=O  inhibition (enzyme activity; inhibitor; 0.3 µM): -17%
Nc1nc(Nc2ccccc2)sc1C(=O)c1c(F)cccc1F  remaining activity (enzyme activity; inhibitor; 10 µM): 47%
Cc1[nH]c(/C=C2\C(=O)Nc3ccc(F)cc32)c(C)c1C(=O)N[C@H]1CCN(C(=O)N(C)C)C1  remaining activity (enzyme activity; inhibitor; 1 µM): 105%
CCCOc1ccc(OC)c(F)c1C(=O)c1ccc(C(=O)N[C@@H]2CNC[C@H]2NC(=O)c2ccc3[nH]ncc3c2)cc1  remaining activity (enzyme activity; inhibitor; 10 µM): 90%
Cc1cc(NC(=O)c2cccc3cc(-c4cccc5[nH]nc(N)c45)ccc23)ccc1F  activity vs control (enzyme activity; inhibitor; 0.1 µM): 97%
CC(C)(C)c1nc2c(s1)c1nc(N)ncc1c1ccc(NS(=O)(=O)c3c(F)cccc3F)c(F)c12  remaining activity (enzyme activity; inhibitor; radiometric; 1 µM): 86%
Cn1c(=O)n(-c2ccc(C(C)(C)C#N)cc2)c2c3cc(-c4cnc5ccccc5c4)ccc3ncc21  remaining activity (enzyme activity; inhibitor; 10 µM): 87%
CSc1cccnc1N1CCN(Cc2nc3ccccc3[nH]2)CC1  remaining binding (cell-free assay; competition with immobilised ligand; 1 µM): 100%
Nc1ncnc2occ(-c3ccc(NC(=O)Nc4cc(C(F)(F)F)ccc4F)cc3)c12  remaining signal (cell-free assay; inhibitor; 20 µM): 61%
COc1cc(-c2cc(-c3ccc(N4CCNCC4)cc3)cnc2C)cc(OC)c1OC  inhibition (enzyme activity; inhibitor; 0.1 µM): 1%
CCC(=O)N[C@H]1CC[C@@H](C(=O)N(C)c2ccc(-c3nc4ccccc4o3)cc2)C1  remaining binding (cell-free assay; competition with immobilised ligand; 1 µM): 100%
O=C1NC(=O)c2cc(Nc3ccc(F)cc3)c(Nc3ccc(F)cc3)cc21  remaining signal (cell-free assay; 0.5 µM): 95.1%
CCc1ccccc1C(=O)Nc1n[nH]c2c(C)c(F)c(C3C(C#N)=C(C)N(C)C(C)=C3C#N)cc12  remaining binding (cell-free assay; competition with immobilised ligand; 1 µM): 100%
CCN(CC)CCNC(=O)c1c(C)[nH]c(/C=C2\C(=O)Nc3ccc(F)cc32)c1C  remaining activity (enzyme activity; inhibitor; 1 µM): 82%
COc1cc(Nc2cnc(C#N)c(O[C@H](C)CN(C)C)n2)ncc1-c1cnn(C)c1  remaining activity (enzyme activity; inhibitor; radiometric; 1 µM): 87%
Cc1ccc(C(=O)Nc2ccc(CN3CCN(C)CC3)c(C(F)(F)F)c2)cc1C#Cc1cnc2cccnn12  remaining activity (enzyme activity; inhibitor; 23.5 nM): 91%
CNC(=O)c1cc(Oc2ccc(NC(=O)Nc3ccc(Cl)c(C(F)(F)F)c3)cc2)ccn1  inhibition (enzyme activity; inhibitor; 10 µM): -9%
COc1cc2c(N3CCN(C(=O)Nc4ccc(OC(C)C)cc4)CC3)ncnc2cc1OCCCN1CCCCC1  remaining signal (cell-free assay; 0.5 µM): 103%
Cc1c[nH]c2nccc(Oc3c(F)cc(Nc4cc(Cl)nc(N)n4)cc3F)c12  remaining binding (cell-free assay; competition with immobilised ligand; 0.1 µM): 100%
CCN(CC)CCNC(=O)c1c(C)[nH]c(/C=C2\C(=O)Nc3ccc(F)cc32)c1C  inhibition (enzyme activity; inhibitor; 10 µM): 55%
COc1cc(-c2cn(C3CCc4c(F)cccc4N(CC(F)(F)F)C3=O)nn2)ccc1-n1cnc(C)c1 (stereo not shown)  remaining binding (cell-free assay; competition with immobilised ligand; 1 µM): 99%
N#CCCc1ccc2c(c1)-c1[nH]c3ccc([N+](=O)[O-])cc3c1CC(=O)N2  remaining signal (cell-free assay; 0.5 µM): 86.4%
NS(=O)(=O)c1cc(NC(=O)C2(c3ccccc3Cl)CC2)ccc1Oc1cccc(Cl)c1  remaining binding (cell-free assay; competition with immobilised ligand; 1 µM): 74%
O=C1Nc2ccc(Cl)cc2C1=Cc1cc(Cl)c(O)c(Cl)c1  remaining signal (cell-free assay; 0.5 µM): 88.7%
O=C(Nc1cnn(-c2csc(C(=O)NC3COC3)c2)c1)Nc1c(F)cccc1Cl  remaining activity (enzyme activity; inhibitor; 5 µM): 107%
CC(C)(O)[C@H]1CC[C@H](Nc2ccc3ncc(-c4cccc(C(F)(F)F)c4)n3n2)CC1  remaining activity (enzyme activity; inhibitor; 1 µM): 98%
CN(C(=O)c1ccccc1)c1cc(N(C)c2ccc3c(c2)CCc2ccc(C(=O)NCCN4CCOCC4)cc2C3=O)ccc1F  remaining binding (cell-free assay; competition with immobilised ligand; 1 µM): 83%
COc1cc(Cl)c(C(=O)N[C@@H](CN[C@H]2CC[C@@H](N)CC2)Cc2ccc(C#N)cc2)cc1-c1ccc(CN[C@H](C)c2ccc(C)cc2)o1  remaining activity (enzyme activity; inhibitor; 1 µM): 102%
